Columns and labels:
[1] = target: T1, DNA topoisomerase 1 (Homo sapiens) (UniProt P11387); experiment: Inhibition of recombinant human DNA topoisomerase-1 assessed as relaxation of supercoiled DNA pBR322 at 100 uM after 30 mins by agarose gel electrophoresis relative to control
T1 sequence (whole entry): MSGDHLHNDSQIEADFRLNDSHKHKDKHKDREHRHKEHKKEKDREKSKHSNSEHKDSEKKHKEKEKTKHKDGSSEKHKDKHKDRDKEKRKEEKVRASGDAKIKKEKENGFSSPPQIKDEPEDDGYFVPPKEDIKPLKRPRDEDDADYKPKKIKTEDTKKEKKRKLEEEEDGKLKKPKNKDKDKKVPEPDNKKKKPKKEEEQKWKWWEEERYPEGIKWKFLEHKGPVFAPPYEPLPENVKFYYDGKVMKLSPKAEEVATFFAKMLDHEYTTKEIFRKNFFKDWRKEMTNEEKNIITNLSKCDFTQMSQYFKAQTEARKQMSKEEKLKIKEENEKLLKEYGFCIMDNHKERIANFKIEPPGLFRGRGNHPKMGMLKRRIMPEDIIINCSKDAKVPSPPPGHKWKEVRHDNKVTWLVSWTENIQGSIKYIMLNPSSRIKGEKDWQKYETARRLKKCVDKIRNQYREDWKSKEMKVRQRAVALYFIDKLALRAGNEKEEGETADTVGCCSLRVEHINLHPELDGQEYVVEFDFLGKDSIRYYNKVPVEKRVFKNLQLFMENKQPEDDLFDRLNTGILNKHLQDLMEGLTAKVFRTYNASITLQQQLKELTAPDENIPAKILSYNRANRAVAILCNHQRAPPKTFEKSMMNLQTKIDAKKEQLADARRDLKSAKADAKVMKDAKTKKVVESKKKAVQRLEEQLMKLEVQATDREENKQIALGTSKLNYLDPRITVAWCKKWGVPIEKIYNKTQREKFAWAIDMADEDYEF
Outline: (§1)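 Relaxation assay with 100 ng pBR322 plasmid DNA and 1 unit recombinant human topo I. Buffer was 10 mM Tris–HCl pH 7.9, 150 mM NaCl, 0.1% BSA, 1 mM spermidine and 5% glycerol, incubated 37 °C for 30 min with or without compound. Products were run on a 1% agarose gel in TAE at 15 V for 7 h and stained with ethidium bromide (0.5 µg/mL) for 30 min.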

[2] = target: T1, DNA topoisomerase 1 (Homo sapiens); experiment: Inhibition of recombinant human DNA topoisomerase-1 assessed as relaxation of supercoiled DNA pBR322 at 20 uM after 30 mins by agarose gel electrophoresis relative to control; outline: as §1
[3] = test system: HeLa; experiment: Cytotoxicity against human HeLa cells measured on day 4 by CCK8 assay; assay type: functional, cell-based; conditions: 96 h
Outline: (§2)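 Cells seeded at […], grown overnight in medium with 10% FBS at 37 °C under 5% CO2. On day 2 they were serum-starved 4 h, then exposed to graded compound concentrations. On day 4 CCK-8 was added for a further 4 h and absorbance read at 450 nm. IC50 came from a four-parameter logistic fit, mean ± SD of three experiments in triplicate.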

[4] = target: DNA topoisomerase 2-alpha (Homo sapiens) (UniProt P11388); experiment: Inhibition of recombinant human DNA topoisomerase-2alpha using supercoiled pBR322 plasmid DNA as substrate at 100 uM after 30 mins by agarose gel electrophoresis relative to control
Chain of DNA topoisomerase 2-alpha (Homo sapiens) (P11388 whole entry): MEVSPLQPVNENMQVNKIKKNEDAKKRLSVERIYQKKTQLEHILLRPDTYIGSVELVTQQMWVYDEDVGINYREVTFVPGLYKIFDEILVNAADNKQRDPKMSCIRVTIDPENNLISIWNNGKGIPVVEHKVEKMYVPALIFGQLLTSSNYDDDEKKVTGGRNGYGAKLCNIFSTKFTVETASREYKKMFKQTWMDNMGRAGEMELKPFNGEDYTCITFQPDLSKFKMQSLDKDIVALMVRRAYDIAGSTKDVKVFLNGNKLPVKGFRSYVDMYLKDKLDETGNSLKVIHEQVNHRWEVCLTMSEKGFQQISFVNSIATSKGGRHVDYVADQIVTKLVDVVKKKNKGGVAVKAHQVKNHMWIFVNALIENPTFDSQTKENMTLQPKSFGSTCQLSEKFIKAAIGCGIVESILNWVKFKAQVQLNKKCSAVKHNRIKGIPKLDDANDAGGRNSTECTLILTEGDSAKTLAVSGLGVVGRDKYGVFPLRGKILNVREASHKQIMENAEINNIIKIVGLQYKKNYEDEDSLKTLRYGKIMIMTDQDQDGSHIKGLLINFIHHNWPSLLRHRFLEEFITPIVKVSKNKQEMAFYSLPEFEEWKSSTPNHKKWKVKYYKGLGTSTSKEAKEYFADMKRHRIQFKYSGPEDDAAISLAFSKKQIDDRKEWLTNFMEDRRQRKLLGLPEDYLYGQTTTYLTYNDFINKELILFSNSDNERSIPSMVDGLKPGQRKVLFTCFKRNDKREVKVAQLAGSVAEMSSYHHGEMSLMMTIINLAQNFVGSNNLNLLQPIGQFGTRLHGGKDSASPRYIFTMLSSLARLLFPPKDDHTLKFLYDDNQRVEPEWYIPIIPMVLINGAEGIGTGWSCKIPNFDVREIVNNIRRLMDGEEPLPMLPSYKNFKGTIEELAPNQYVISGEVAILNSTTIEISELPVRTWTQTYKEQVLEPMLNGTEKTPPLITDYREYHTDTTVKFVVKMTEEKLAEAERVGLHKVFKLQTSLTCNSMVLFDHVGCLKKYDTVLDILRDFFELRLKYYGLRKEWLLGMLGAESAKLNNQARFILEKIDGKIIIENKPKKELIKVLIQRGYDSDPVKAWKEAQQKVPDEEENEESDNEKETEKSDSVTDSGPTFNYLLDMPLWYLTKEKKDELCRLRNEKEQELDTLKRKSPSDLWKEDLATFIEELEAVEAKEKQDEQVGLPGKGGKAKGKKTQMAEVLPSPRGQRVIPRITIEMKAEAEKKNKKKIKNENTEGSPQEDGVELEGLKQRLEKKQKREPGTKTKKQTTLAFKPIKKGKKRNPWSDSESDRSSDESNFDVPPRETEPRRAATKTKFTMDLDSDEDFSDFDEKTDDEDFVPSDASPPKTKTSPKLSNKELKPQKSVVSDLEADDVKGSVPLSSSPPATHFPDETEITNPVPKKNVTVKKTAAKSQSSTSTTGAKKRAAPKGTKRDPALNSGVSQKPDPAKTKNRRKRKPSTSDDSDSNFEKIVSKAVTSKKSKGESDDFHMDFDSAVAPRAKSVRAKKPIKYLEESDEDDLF
Outline: (§3)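 200 ng supercoiled pBR322 with 1 unit human topo II, incubated 30 min at 30 °C with or without compound in 10 mM Tris–HCl pH 7.9, 50 mM NaCl, 5 mM MgCl2, 1 mM EDTA, 1 mM ATP and 15 µg/mL BSA. Reaction was stopped with 7 mM EDTA and run on 1% agarose in TAE at 25 V. Gel was stained with ethidium bromide, visualized under UV, and supercoiled DNA quantitated densitometrically.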

[5] = test system: DU-145; experiment: Cytotoxicity against human DU145 cells measured on day 4 by CCK8 assay; assay type: functional, cell-based; conditions: DU-145, 96 h; outline: as §2
[6] = test system: HCT-15; experiment: Cytotoxicity against human HCT15 cells measured on day 4 by CCK8 assay; assay type: functional, cell-based; conditions: HCT-15, 96 h; outline: as §2
[7] = test system: T47D; experiment: Cytotoxicity against human T47D cells measured on day 4 by CCK8 assay; assay type: functional, cell-based; conditions: 96 h; outline: as §2
[8] = target: DNA topoisomerase 2-alpha (Homo sapiens) (UniProt P11388); experiment: Inhibition of recombinant human DNA topoisomerase-2alpha using supercoiled pBR322 plasmid DNA as substrate at 20 uM after 30 mins by agarose gel electrophoresis relative to control; outline: as §3

SMILES	inhibition [1] [%]	inhibition [2] [%]	IC50 [3] [µM]	inhibition [4] [%]	IC50 [5] [µM]	IC50 [6] [µM]	IC50 [7] [µM]	inhibition [8] [%]
Oc1cccc(-c2cc(-c3ccoc3)cc(-c3cccc(O)c3)n2)c1	44.2	2	4.63	7.3	1.65	1.02	2.59	–
Oc1ccc(-c2cc(-c3cccnc3)cc(-c3ccccc3O)n2)cc1	1.5	0	> 50	8.3	> 50	> 50	> 50	–
Oc1ccc(-c2cc(-c3ccoc3)cc(-c3ccccc3O)n2)cc1	30.1	3.9	> 50	69.3	28	> 50	> 50	12.8
Oc1ccc(-c2cc(-c3cccnc3)cc(-c3cccc(O)c3)n2)cc1	5.9	2.8	> 50	14.8	6.39	> 50	> 50	–
COc1cccc2c1C(=O)c1c(O)c3c(c(O)c1C2=O)C[C@@](O)(C(=O)CO)C[C@@H]3O[C@H]1C[C@H](N)[C@H](O)[C@H](C)O1 [DOXORUBICIN]	–	–	0.88	–	–	1.23	1.34	–
Oc1cccc(-c2cc(-c3ccoc3)cc(-c3ccccc3O)n2)c1	29.5	–	> 50	62.1	2.79	> 50	> 50	7
Oc1ccc(-c2cc(-c3ccco3)cc(-c3cccc(O)c3)n2)cc1	100	1.5	5.17	92.8	2.07	0.84	1.28	21.8
Oc1ccc(-c2cc(-c3cccnc3)cc(-c3ccc(O)cc3)n2)cc1	8.7	5	0.6	65.8	0.24	0.84	2.03	25.7
COc1cc([C@@H]2c3cc4c(cc3[C@@H](O[C@@H]3O[C@@H]5CO[C@@H](C)O[C@H]5[C@H](O)[C@H]3O)[C@H]3COC(=O)[C@H]23)OCO4)cc(OC)c1O [ETOPOSIDE]	–	–	7.32	–	2.09	18.9	13.7	–
Oc1ccc(-c2cc(-c3ccsc3)cc(-c3ccc(O)cc3)n2)cc1	61.7	7.5	4.37	81.2	2.06	1.04	1.77	57.9
Oc1ccc(-c2cc(-c3cccs3)cc(-c3cccc(O)c3)n2)cc1	85.7	1.1	4.14	88.6	1.89	1.77	0.78	21.5
Oc1cccc(-c2cc(-c3ccco3)cc(-c3cccc(O)c3)n2)c1	97.8	0	5.99	88.2	2.15	1.89	3.52	20.6
Oc1cccc(-c2cc(-c3cccnc3)cc(-c3ccccc3O)n2)c1	1.9	0	7.53	55.2	5.58	8.28	6.23	8.1
Oc1cccc(-c2cc(-c3cccs3)cc(-c3ccccc3O)n2)c1	83.2	1.5	> 50	78.1	9.3	> 50	> 50	12.1
Oc1cccc(-c2cc(-c3ccsc3)cc(-c3cccc(O)c3)n2)c1	59.2	4.5	16.6	88.1	1.31	1.63	1.51	23
Oc1ccc(-c2cc(-c3ccoc3)cc(-c3ccc(O)cc3)n2)cc1	74.9	0	3.42	12	3.44	1.53	3.46	–
CC[C@@]1(O)C(=O)OCc2c1cc1n(c2=O)Cc2cc3ccccc3nc2-1 [CAMPTOTHECIN]	–	–	0.18	–	0.02	2.82	1.84	–
Oc1cccc(-c2cc(-c3cccnc3)cc(-c3cccc(O)c3)n2)c1	2.1	1.9	> 50	11.2	> 50	> 50	> 50	–
Oc1ccc(-c2cc(-c3ccsc3)cc(-c3ccccc3O)n2)cc1	13.8	–	> 50	80.6	> 50	> 50	> 50	9.7
Oc1cccc(-c2cc(-c3ccsc3)cc(-c3ccccc3O)n2)c1	10.2	–	> 50	78.2	> 50	> 50	> 50	11
Oc1ccccc1-c1cc(-c2cccnc2)cc(-c2ccccc2O)n1	66.4	0	> 50	5.2	> 50	> 50	> 50	–
Oc1ccccc1-c1cc(-c2ccoc2)cc(-c2ccccc2O)n1	1	–	> 50	12.2	> 50	> 50	> 50	–
Oc1ccccc1-c1cc(-c2ccsc2)cc(-c2ccccc2O)n1	0	–	> 50	84.5	> 50	> 50	> 50	4.7
Oc1ccc(-c2cc(-c3ccccn3)cc(-c3cccc(O)c3)n2)cc1	2.4	–	1.93	11.9	1.98	> 50	0.98	–
Oc1cccc(-c2cc(-c3ccccn3)cc(-c3cccc(O)c3)n2)c1	8.3	–	6.5	52.2	3.61	3.51	1.41	4.3
Oc1ccc(-c2cc(-c3ccccn3)cc(-c3ccccc3O)n2)cc1	0.2	–	> 50	7.8	25.4	> 50	> 50	–
Oc1ccc(-c2cc(-c3ccccn3)cc(-c3ccc(O)cc3)n2)cc1	1.4	–	> 50	27.4	> 50	> 50	1.04	–
Oc1ccc(-c2cc(-c3ccsc3)cc(-c3cccc(O)c3)n2)cc1	17.1	–	2.58	91.5	2.23	1.18	0.76	44.7
Oc1ccccc1-c1cc(-c2ccccn2)cc(-c2ccccc2O)n1	0.8	–	> 50	65.5	> 50	> 50	> 50	4.3

Reference: ChEMBL document CHEMBL3585276, “Topoisomerase I and II inhibitory activity, cytotoxicity, and structure-activity relationship study of dihydroxylated 2,6-diphenyl-4-aryl pyridines” (Bioorg Med Chem, 2015)
